Reference: ChEMBL document CHEMBL1127799, “Derivatives of a novel cyclopeptolide. 1. Synthesis, antifungal activity, and structure-activity relationships” (1994)
Values after ≈ are worked out from the molar mass of the structure shown.

Tests used:
Type in all cases: functional
Candida albicans [1] = test: Tested for minimum inhibitory concentration against Candida albicans 124 (Candida albicans) at pH of 6.5.
Procedure, shortened: (§1)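 Broth microdilution in malt extract broth, initial pH 4.5 or 6.5, with 1×10^3 CFU per 0.2 mL well of thawed stored cultures. Compound stocks were made in 5% DMSO/0.2% Tween 80 and diluted to final 0.05–100 μg/mL. Plates were incubated 48 h at 30 °C and read macroscopically. MIC was the lowest concentration with no detectable growth. Vehicle-only wells served as controls.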

[2] = test system: Meyerozyma guilliermondii; test: Tested for minimum inhibitory concentration against Candida guilliermondii 80 (C.g) at pH of 4.5.; procedure, shortened: as §1
Candida tropicalis [3] = test: Tested for minimum inhibitory concentration against Candida tropicalis 43 (C.t) at pH of 6.5.; procedure, shortened: as §1
Pichia kudriavzevii [4] = test: Tested for minimum inhibitory concentration against Candida krusei 132 (C.k) at pH of 4.5.; procedure, shortened: as §1
Candida albicans [5] = test: Tested for minimum inhibitory concentration against Candida albicans 124 (Candida albicans) at pH of 4.5.; procedure, shortened: as §1
Pichia kudriavzevii [6] = test: Tested for minimum inhibitory concentration against Candida krusei 132 (C.k) at pH of 6.5.; procedure, shortened: as §1
Candida tropicalis [7] = test: Tested for minimum inhibitory concentration against Candida tropicalis 43 (C.t) at pH of 4.5.; procedure, shortened: as §1
[8] = test system: Meyerozyma guilliermondii; test: Tested for minimum inhibitory concentration against Candida guilliermondii 80 (C.g) at pH of 6.5.; procedure, shortened: as §1

| MIC (Candida albicans [1]) [mg/L] | MIC [2] [mg/L] | MIC (Candida tropicalis [3]) [mg/L] | MIC (Pichia kudriavzevii [4]) [mg/L] | MIC (Candida albicans [5]) [mg/L] | MIC (Pichia kudriavzevii [6]) [mg/L] | MIC (Candida tropicalis [7]) [mg/L] | MIC [8] [mg/L] | Compound |
| --- | --- | --- | --- | --- | --- | --- | --- | --- |
| 6.25 (≈ 5.55 µM) | 6.25 (≈ 5.55 µM) | 25 (≈ 22.2 µM) | 25 (≈ 22.2 µM) | 3.13 (≈ 2.78 µM) | 50 (≈ 44.4 µM) | 6.25 (≈ 5.55 µM) | 25 (≈ 22.2 µM) | CC[C@@H](C)[C@H]1C(=O)NCC(=O)N(C)[C@@H](C(C)C)C(=O)N[C@@H](Cc2ccc(OC)cc2)C(=O)N[C@@H](C)C(=O)N2CCCC[C@H]2C(=O)N(C)[C@@H](C(C)C)C(=O)N[C@@H](C(C)C)C(=O)N(C)[C@@H](CC(=O)O)C(=O)N(C)[C@@H]([C@@H](C)CC)C(=O)N1C |
| > 100 | > 100 | > 100 | > 100 | > 100 | > 100 | > 100 | > 100 | CC[C@@H](C)[C@H]1C(=O)NCC(=O)N(C)[C@@H](C(C)C)C(=O)N[C@@H](Cc2ccc(OC)cc2)C(=O)O[C@H](C)C(=O)N2CCCC[C@H]2C(=O)N(C)[C@@H](C(C)C)C(=O)N[C@@H](C(C)C)C(=O)N(C)[C@@H](CCO)C(=O)N(C)[C@@H]([C@@H](C)CC)C(=O)N1C |
| 50 (≈ 44.9 µM) | > 100 | 100 (≈ 89.9 µM) | > 100 | > 100 | 100 (≈ 89.9 µM) | > 100 | 100 (≈ 89.9 µM) | CC[C@@H](C)[C@H]1C(=O)NCC(=O)N(C)[C@@H](C(C)C)C(=O)N[C@@H](Cc2ccc(O)cc2)C(=O)O[C@H](C)C(=O)N2CCCC[C@H]2C(=O)N(C)[C@@H](C(C)C)C(=O)N[C@@H](C(C)C)C(=O)N(C)[C@@H](CC(=O)O)C(=O)N(C)[C@@H]([C@@H](C)CC)C(=O)N1C |
| 100 (≈ 88.9 µM) | > 100 | > 100 | > 100 | 25 (≈ 22.2 µM) | > 100 | > 100 | > 100 | CC[C@@H](C)[C@H]1C(=O)NCC(=O)N(C)[C@@H](C(C)C)C(=O)N[C@@H](Cc2ccc(OC)cc2)C(=O)N[C@H](C)C(=O)N2CCCC[C@H]2C(=O)N(C)[C@@H](C(C)C)C(=O)N[C@@H](C(C)C)C(=O)N(C)[C@@H](CC(=O)O)C(=O)N(C)[C@@H]([C@@H](C)CC)C(=O)N1C |
| > 100 | > 100 | > 100 | > 100 | > 100 | > 100 | > 100 | > 100 | CC[C@H](C)[C@H]1C(=O)NCC(=O)N(C)[C@@H](C(C)C)C(=O)N[C@@H](Cc2ccc(OC)cc2)C(=O)N[C@@H](C)C(=O)N[C@@H](C)C(=O)N2CCCC[C@H]2C(=O)N(C)[C@@H](C(C)C)C(=O)N[C@@H](C(C)C)C(=O)N(C)[C@@H](CC(=O)O)C(=O)N(C)[C@@H]([C@@H](C)CC)C(=O)N1C |
| 12.5 (≈ 11.1 µM) | 12.5 (≈ 11.1 µM) | 25 (≈ 22.2 µM) | 25 (≈ 22.2 µM) | 3.13 (≈ 2.78 µM) | 50 (≈ 44.4 µM) | 6.25 (≈ 5.55 µM) | 100 (≈ 88.8 µM) | CC[C@@H](C)[C@H]1C(=O)NCC(=O)N(C)[C@@H](C(C)C)C(=O)N[C@@H](Cc2ccc(OC)cc2)C(=O)O[C@@H](C)C(=O)N2CCCC[C@H]2C(=O)N(C)[C@@H](C(C)C)C(=O)N[C@@H](C(C)C)C(=O)N(C)[C@@H](CC(=O)O)C(=O)N(C)[C@@H]([C@@H](C)CC)C(=O)N1C |
| – | > 100 | – | > 100 | > 100 | – | > 100 | – | CC[C@H](C)[C@H]1C(=O)NCC(=O)N(C)[C@@H](C(C)C)C(=O)N[C@@H](Cc2ccc(OC)cc2)C(=O)N[C@@H](C)C(=O)N[C@H](C)C(=O)N2CCCC[C@H]2C(=O)N(C)[C@@H](C(C)C)C(=O)N[C@@H](C(C)C)C(=O)N(C)[C@@H](CC(=O)OC(C)(C)C)C(=O)N(C)[C@@H]([C@@H](C)CC)C(=O)N1C |

Second part, the molecule before the results:

| Compound | MIC (Candida albicans [1]) [mg/L] | MIC [2] [mg/L] | MIC (Candida tropicalis [3]) [mg/L] | MIC (Pichia kudriavzevii [4]) [mg/L] | MIC (Candida albicans [5]) [mg/L] | MIC (Pichia kudriavzevii [6]) [mg/L] | MIC (Candida tropicalis [7]) [mg/L] | MIC [8] [mg/L] |
| --- | --- | --- | --- | --- | --- | --- | --- | --- |
| CC[C@@H](C)[C@H]1C(=O)NCC(=O)N(C)[C@@H](C(C)C)C(=O)N[C@@H](Cc2ccc(OCc3ccc(Cl)cc3)cc2)C(=O)O[C@H](C)C(=O)N2CCCC[C@H]2C(=O)N(C)[C@@H](C(C)C)C(=O)N[C@@H](C(C)C)C(=O)N(C)[C@@H](CC(=O)O)C(=O)N(C)[C@@H]([C@@H](C)CC)C(=O)N1C | > 100 | > 100 | > 100 | > 100 | 100 (≈ 80.8 µM) | > 100 | > 100 | > 100 |
| CC[C@@H](C)[C@H]1C(=O)NCC(=O)N(C)[C@@H](C(C)C)C(=O)N[C@@H](Cc2ccc(OC)cc2)C(=O)O[C@H](C)C(=O)N2CCCC[C@H]2C(=O)N(C)[C@@H](C(C)C)C(=O)N[C@@H](C(C)C)C(=O)N(C)[C@@H](CC(=O)N(CC)CC)C(=O)N(C)[C@@H]([C@@H](C)CC)C(=O)N1C | > 100 | > 100 | > 100 | > 100 | > 100 | > 100 | > 100 | > 100 |
| CC[C@@H](C)[C@H]1C(=O)NCC(=O)N(C)[C@@H](C(C)C)C(=O)N[C@@H](Cc2ccc(OC)cc2)C(=O)O[C@H](C)C(=O)N2CCCC[C@H]2C(=O)N(C)[C@@H](C(C)C)C(=O)N[C@@H](C(C)C)C(=O)N(C)[C@@H](CC(=O)NC[Si](C)(C)C)C(=O)N(C)[C@@H]([C@@H](C)CC)C(=O)N1C | > 100 | > 100 | > 100 | > 100 | > 100 | > 100 | > 100 | > 100 |
| CC[C@@H](C)[C@H]1C(=O)NCC(=O)N(C)[C@@H](C(C)C)C(=O)N[C@@H](Cc2ccc(OC)cc2)C(=O)O[C@H](C)C(=O)N2CCCC[C@H]2C(=O)N(C)[C@@H](C(C)C)C(=O)N[C@@H](C(C)C)C(=O)N(C)[C@@H](CC(=O)NCCN(C)C)C(=O)N(C)[C@@H]([C@@H](C)CC)C(=O)N1C | > 100 | > 100 | > 100 | > 100 | > 100 | > 100 | > 100 | > 100 |
| CC[C@@H](C)[C@H]1C(=O)NCC(=O)N(C)[C@@H](C(C)C)C(=O)N[C@@H](Cc2ccc(OCc3ccccc3)cc2)C(=O)O[C@H](C)C(=O)N2CCCC[C@H]2C(=O)N(C)[C@@H](C(C)C)C(=O)N[C@@H](C(C)C)C(=O)N(C)[C@@H](CC(=O)O)C(=O)N(C)[C@@H]([C@@H](C)CC)C(=O)N1C | > 100 | > 100 | > 100 | > 100 | 50 (≈ 41.6 µM) | > 100 | > 100 | > 100 |
| CC[C@@H](C)[C@H]1C(=O)NCC(=O)N(C)[C@@H](C(C)C)C(=O)N[C@@H](Cc2ccc(OC)cc2)C(=O)O[C@H](C)C(=O)N2CCCC[C@H]2C(=O)N(C)[C@@H](C(C)C)C(=O)N[C@@H](C(C)C)C(=O)N(C)[C@@H](CCOC(=O)c2ccccc2C(=O)O)C(=O)N(C)[C@@H]([C@@H](C)CC)C(=O)N1C | > 100 | > 100 | > 100 | > 100 | > 100 | > 100 | > 100 | > 100 |
| CC[C@@H](C)[C@H]1C(=O)NCC(=O)N(C)[C@@H](C(C)C)C(=O)N[C@@H](Cc2ccc(OC)cc2)C(=O)O[C@H](C)C(=O)N2CCCC[C@H]2C(=O)N(C)[C@@H](C(C)C)C(=O)N[C@@H](C(C)C)C(=O)N(C)[C@@H](CC(=O)OC(C)(C)C)C(=O)N(C)[C@@H]([C@@H](C)CC)C(=O)N1C | > 100 | > 100 | > 100 | > 100 | > 100 | > 100 | > 100 | > 100 |
| CC[C@@H](C)[C@H]1C(=O)NCC(=O)N(C)[C@@H](C(C)C)C(=O)N[C@@H](Cc2ccc(OC)cc2)C(=O)O[C@H](C)C(=O)N2CCCC[C@H]2C(=O)N(C)[C@@H](C(C)C)C(=O)N[C@@H](C(C)C)C(=O)N(C)[C@@H](CCN=[N+]=[N-])C(=O)N(C)[C@@H]([C@@H](C)CC)C(=O)N1C | > 100 | > 100 | > 100 | > 100 | > 100 | > 100 | > 100 | > 100 |
| CC[C@@H](C)[C@H]1C(=O)NCC(=O)N(C)[C@@H](C(C)C)C(=O)N[C@@H](Cc2ccc(OC)cc2)C(=O)O[C@H](C)C(=O)N2CCCC[C@H]2C(=O)N(C)[C@@H](C(C)C)C(=O)N[C@@H](C(C)C)C(=O)N(C)[C@@H](CCOC(=O)CCC(=O)O)C(=O)N(C)[C@@H]([C@@H](C)CC)C(=O)N1C | > 100 | > 100 | > 100 | > 100 | > 100 | > 100 | > 100 | > 100 |
| CC[C@@H](C)[C@H]1C(=O)NCC(=O)N(C)[C@@H](C(C)C)C(=O)N[C@@H](Cc2ccc(OC)cc2)C(=O)O[C@H](C)C(=O)N2CCCC[C@H]2C(=O)N(C)[C@@H](C(C)C)C(=O)N[C@@H](C(C)C)C(=O)N(C)[C@@H](CC(=O)Nc2ccc(Br)cc2)C(=O)N(C)[C@@H]([C@@H](C)CC)C(=O)N1C | > 100 | > 100 | > 100 | > 100 | > 100 | > 100 | > 100 | > 100 |
| CCCCCCCCOC(=O)C[C@H]1C(=O)N(C)[C@@H]([C@@H](C)CC)C(=O)N(C)[C@@H]([C@H](C)CC)C(=O)NCC(=O)N(C)[C@@H](C(C)C)C(=O)N[C@@H](Cc2ccc(OC)cc2)C(=O)O[C@H](C)C(=O)N2CCCC[C@H]2C(=O)N(C)[C@@H](C(C)C)C(=O)N[C@@H](C(C)C)C(=O)N1C | > 100 | > 100 | > 100 | > 100 | > 100 | > 100 | > 100 | > 100 |
